Test results taken from ChEMBL document CHEMBL1143862, “Backbone cyclic peptidomimetic melanocortin-4 receptor agonist as a novel orally administrated drug lead for treating obesity” (J Med Chem, 2008).
Numbered stars: 1 amine (or outer) side, 2 acyl side, 3 side chain; on linkers, the order of the positions; unused ones are H or OH. Bridge positions count the residues as written; N and C are the ends. Square brackets hold non-standard residues; d marks the D form. Peptide text beside a SMILES is read from it. NGly(3-aminopropyl) = O=C(CN(CCCN[*:3])[*:1])[*:2]; N(2-Aminoethyl)Gly = O=C(CN(CCN[*:3])[*:1])[*:2]; Adipoyl = O=C(CCCCC(=O)[*:2])[*:1]; Suc = O=C(CCC(=O)[*:2])[*:1]

Experiments:
[1] = target: Melanocyte-stimulating hormone receptor (Mus musculus) (UniProt Q01727); assay: Stimulation of mouse MC1R expressed in HEK293 cells relative to NDP-MSH; type: cell-based
Method in brief: (§1)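 HEK-293 cells stably expressing each melanocortin receptor were transfected with a CRE/β-galactosidase reporter. At 48 h post-transfection, cells were stimulated for 6 h with peptide (10^-4 to 10^-12 M) or 10^-4 M forskolin in DMEM containing 0.1 mg/mL BSA and 0.1 mM IBMX. Lysates were read with ONPG at OD 405 and normalized to protein (OD 595) and to forskolin response. Efficacy is expressed relative to NDP-MSH maximal stimulation.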

[2] = target: Melanocyte-stimulating hormone receptor (Mus musculus, UniProt Q01727); assay: Agonist activity at mouse MC1R expressed in HEK293 cells; type: functional, cell-based; method in brief: as §1
[3] = Permeability across human Caco-2 cells; type: ADME, cell-based
Method in brief: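 Caco-2 cells (passage 60–66) were seeded on 0.4 µm polycarbonate inserts and used 21–23 days later at stable TEER (300–500 Ωcm²). After 30 min buffer pre-incubation at 37 °C with shaking, compound was added apically.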

[4] = target: Melanocortin receptor 4 (Mus musculus) (UniProt P56450); assay: Stimulation of mouse MC4R expressed in HEK293 cells relative to NDP-MSH; type: cell-based; method in brief: as §1
[5] = target: Melanocortin receptor 3 (Mus musculus) (UniProt P33033); assay: Stimulation of mouse MC3R expressed in HEK293 cells relative to NDP-MSH; type: cell-based; method in brief: as §1
[6] = target: Melanocortin receptor 5 (Mus musculus) (UniProt P41149); assay: Stimulation of mouse MC5R expressed in HEK293 cells relative to NDP-MSH; type: cell-based; method in brief: as §1
Melanocortin receptor 4 [7] = target: Melanocortin receptor 4 (Mus musculus, UniProt P56450); assay: Agonist activity at mouse MC4R expressed in HEK293 cells; type: functional, cell-based; method in brief: as §1
Melanocortin receptor 3 = Melanocortin receptor 3 (Mus musculus, UniProt P33033); assay: Agonist activity at mouse MC3R expressed in HEK293 cells; type: functional, cell-based; method in brief: as §1
Melanocortin receptor 5 = Melanocortin receptor 5 (Mus musculus, UniProt P41149); assay: Agonist activity at mouse MC5R expressed in HEK293 cells; type: functional, cell-based; method in brief: as §1
Melanocortin receptor 4 [8] = target: Melanocortin receptor 4 (Homo sapiens, UniProt P32245); assay: Displacement of [125I]NDP-alpha-MSH from MC4R
[9] = AUC in Wistar rat plasma at 1 mg/kg, iv and 10 mg/kg, po; type: ADME, organism-based
Method in brief: (§2)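 Conscious male Wistar rats with a jugular vein cannula implanted 24 h beforehand received peptide dissolved in water, as an iv bolus of 1 mg/kg (n = 5) or orally at 10 mg/kg (n = 2). Heparinized blood was sampled at several times up to 24 h. Plasma was separated at 4 °C, stored at -70 °C and analysed by HPLC-MS. Parameters came from noncompartmental analysis.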

[10] = Biodistribution in rat brain at 10 mg/kg, po after 8 hrs; type: ADME, organism-based; design: dose 10 mg/kg, route oral; settings: read-out: Drug uptake
Method in brief: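 Rats were dosed at 10 mg/kg, iv or po. Brain was collected 8 h after dosing and extracted by a single protein precipitation (90% acetonitrile/10% formic acid, then 50 mM ammonium formate). Peptide was quantified by validated LC-MS/MS and expressed as […] tissue.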

[11] = Half life in Wistar rat plasma at 1 mg/kg, iv and 10 mg/kg, po; type: ADME, organism-based; method in brief: as §2
Mus musculus [12] = assay: Effect on weight gain in ICR:Hsd (CD1) mouse at 0.5 mg/kg/day, po after 12 days relative to control; type: functional
Method in brief: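 Mice (n = 9) were weighed daily, then given a daily oral gavage (5 mL/kg) of peptide at 100 µg/ml or water vehicle. Weight change from day 0 was expressed as mean ± SEM and compared with controls by Student's t-test.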

[13] = Cmax in Wistar rat plasma at 10 mg/kg, po; type: ADME, organism-based; design: dose 10 mg/kg, route oral; method in brief: as §2
[14] = Tmax in Wistar rat plasma at 1 mg/kg, iv; type: ADME, organism-based; design: dose 1 mg/kg, route intravenous; method in brief: as §2
[15] = Volume of distribution at steady state in Wistar rat plasma at 1 mg/kg, iv and 10 mg/kg, po; type: ADME, organism-based; settings: read-out: Vdss; method in brief: as §2
Rattus norvegicus = assay: Bioavailability in Wistar rat plasma at 1 mg/kg, iv and 10 mg/kg, po; type: ADME, organism-based; settings: in vivo; method in brief: as §2
Mus musculus [16] = assay: Reduction of food consumption in ICR:Hsd (CD1) mouse at 0.5 mg/kg, po after 1 hr relative to control; type: functional; design: scale not given: the % may be the effect or the level left
Method in brief: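 Male ICR:Hsd (CD-1) mice, 7–8 weeks old and individually caged, were fasted 16 h and then gavaged once (5 mL/kg) with peptide at 100 µg/ml or with water vehicle (n = 24). Fixed food portions were given immediately and reweighed at 1, 2, 3, 4 and 5 h. Results are mean ± SEM, analysed by RM ANOVA with Tukey's test.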

[17] = Cmax in Wistar rat plasma at 1 mg/kg, iv; type: ADME, organism-based; design: dose 1 mg/kg, route intravenous; method in brief: as §2
[18] = Tmax in Wistar rat plasma at 10 mg/kg, po; type: ADME, organism-based; design: dose 10 mg/kg, route oral; method in brief: as §2
[19] = Elimination half life in rat; type: ADME, tissue-based; settings: plasma; method in brief: as §2

Melanocortin receptor 5, sequence (P41149 whole entry): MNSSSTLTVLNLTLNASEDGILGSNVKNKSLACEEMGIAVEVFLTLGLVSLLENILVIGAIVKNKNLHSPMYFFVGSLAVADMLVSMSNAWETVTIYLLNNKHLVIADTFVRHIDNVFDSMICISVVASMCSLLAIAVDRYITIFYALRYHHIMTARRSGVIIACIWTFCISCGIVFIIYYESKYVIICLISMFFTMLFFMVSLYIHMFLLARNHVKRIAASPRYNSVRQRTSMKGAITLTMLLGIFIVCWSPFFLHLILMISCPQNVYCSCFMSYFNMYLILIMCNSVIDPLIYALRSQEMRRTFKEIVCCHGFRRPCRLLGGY
Melanocortin receptor 5 (Mus musculus), sequence (P41149 whole entry): as above
Melanocortin receptor 3, sequence (P33033 whole entry): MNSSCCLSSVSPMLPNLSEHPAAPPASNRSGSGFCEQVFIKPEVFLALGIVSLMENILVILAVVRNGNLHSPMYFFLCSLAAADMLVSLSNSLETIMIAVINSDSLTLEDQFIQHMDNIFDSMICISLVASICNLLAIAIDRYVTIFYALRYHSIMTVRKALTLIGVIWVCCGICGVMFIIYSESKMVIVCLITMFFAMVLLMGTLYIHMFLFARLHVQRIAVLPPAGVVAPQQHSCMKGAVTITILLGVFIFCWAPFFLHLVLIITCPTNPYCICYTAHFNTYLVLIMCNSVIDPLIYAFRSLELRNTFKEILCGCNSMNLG
Melanocortin receptor 3 (Mus musculus), sequence (P33033 whole entry): as above
Melanocortin receptor 4 (Mus musculus), sequence (P56450 whole entry): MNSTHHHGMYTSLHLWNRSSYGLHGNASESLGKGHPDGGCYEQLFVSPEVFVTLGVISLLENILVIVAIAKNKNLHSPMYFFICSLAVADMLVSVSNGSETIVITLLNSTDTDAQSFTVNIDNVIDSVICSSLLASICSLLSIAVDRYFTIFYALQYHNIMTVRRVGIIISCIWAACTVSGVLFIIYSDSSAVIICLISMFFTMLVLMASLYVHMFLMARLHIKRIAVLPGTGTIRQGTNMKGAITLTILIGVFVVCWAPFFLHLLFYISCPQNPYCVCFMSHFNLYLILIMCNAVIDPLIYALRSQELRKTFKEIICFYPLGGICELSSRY
Melanocortin receptor 4 (Mus musculus, UniProt P56450), sequence (P56450 whole entry): as above
Melanocyte-stimulating hormone receptor (Mus musculus), sequence (Q01727 whole entry, looked up): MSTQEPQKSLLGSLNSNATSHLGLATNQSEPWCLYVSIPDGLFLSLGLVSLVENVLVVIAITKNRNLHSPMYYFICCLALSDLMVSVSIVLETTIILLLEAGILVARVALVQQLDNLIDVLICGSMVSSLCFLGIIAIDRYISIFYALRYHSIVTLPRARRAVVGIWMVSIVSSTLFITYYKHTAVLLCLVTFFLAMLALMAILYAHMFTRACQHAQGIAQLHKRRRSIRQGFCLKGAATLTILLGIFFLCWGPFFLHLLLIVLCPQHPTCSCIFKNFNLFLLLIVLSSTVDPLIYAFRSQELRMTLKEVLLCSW
Melanocyte-stimulating hormone receptor, sequence (Q01727 whole entry): as the sequence (Q01727 whole entry, looked up) above
Melanocortin receptor 4 (Homo sapiens, UniProt P32245), sequence (P32245 whole entry): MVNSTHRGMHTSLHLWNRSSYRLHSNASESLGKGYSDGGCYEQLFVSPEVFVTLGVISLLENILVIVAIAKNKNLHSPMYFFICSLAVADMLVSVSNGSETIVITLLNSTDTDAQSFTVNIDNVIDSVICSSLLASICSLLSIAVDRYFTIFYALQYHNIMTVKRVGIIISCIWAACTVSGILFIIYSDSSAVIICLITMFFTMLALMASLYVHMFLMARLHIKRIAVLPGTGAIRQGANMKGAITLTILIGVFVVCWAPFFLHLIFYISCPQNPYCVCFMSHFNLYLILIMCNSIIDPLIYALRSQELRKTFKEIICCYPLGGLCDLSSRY

Compound | Efficacy [1] [%] | EC50 [2] [nM] | Papp [3] [×10⁻⁶ cm/s] | Efficacy [4] [%] | Efficacy [5] [%] | Efficacy [6] [%] | EC50 (Melanocortin receptor 4 [7]) [nM] | EC50 (Melanocortin receptor 3) [nM] | EC50 (Melanocortin receptor 5) [nM] | also measured
N=C(N)NCCC[C@@H]1NC(=O)[C@@H](Cc2ccccc2)NC(=O)[C@H](Cc2ccccc2)NC(=O)CCC(=O)NCCCN(CC(N)=O)C(=O)[C@H](Cc2c[nH]c3ccccc23)NC1=O (F[dF]RW[NGly(3-aminopropyl)]-NH2; linker N-5 via Suc) | 100 | 28 | 18.8 | 100 | 100 | 100 | 4 | 1260 | 2 | 
OC[C@@H](O)[C@@H](O)[C@H](O)[C@H](O)CO [MANNITOL] |  |  | 2.05 |  |  |  |  |  |  | 
N=C(N)NCCC[C@@H]1NC(=O)[C@@H](Cc2ccccc2)NC(=O)[C@H](Cc2ccccc2)NC(=O)CCCC(=O)NCCN(CC(N)=O)C(=O)[C@H](Cc2c[nH]c3ccccc23)NC1=O | 100 | 120 | 21 | 100 | 100 | 100 | 18 | 1460 | 20 | 
CC(C)NCC(O)COc1cccc2ccccc12 (stereo not given) [PROPRANOLOL] |  |  | 25 |  |  |  |  |  |  | 
N=C(N)NCCC[C@@H]1NC(=O)[C@@H](Cc2ccccc2)NC(=O)[C@H](Cc2ccccc2)NC(=O)c2ccccc2C(=O)NCCN(CC(N)=O)C(=O)[C@H](Cc2c[nH]c3ccccc23)NC1=O | 100 | 550 |  | 100 | 100 | 100 | 150 | 20500 | 390 | IC50 (Melanocortin receptor 4 [8]): 100 nM
N=C(N)NCCC[C@H](NC(=O)[C@H](Cc1c[nH]c2ccccc12)NC(=O)CN)C(=O)N[C@H](Cc1ccccc1)C(=O)N[C@@H](Cc1ccccc1)C(=O)O |  |  | 12 |  |  |  |  |  |  | 
N=C(N)NCCC[C@@H]1NC(=O)[C@@H](Cc2ccccc2)NC(=O)[C@H](Cc2ccccc2)NC(=O)CCC(=O)NCCN(CC(N)=O)C(=O)[C@H](Cc2c[nH]c3ccccc23)NC1=O (F[dF]RW[N(2-Aminoethyl)Gly]-NH2; linker N-5 via Suc) | 100 | 64 | 17.8 | 100 | 100 | 100 | 4 | 770 | 7 | AUC [9]: 416 ng·h/mL; concentration at 8 h [10]: 4700 ng/g; half-life [11]: > 105 min; Activity (Mus musculus [12]): 2.8%; Cmax [13]: 202 ng/mL; Tmax [14]: 5 min; Vd [15]: 2.1 L/kg; F (Rattus norvegicus): 8.5%; Activity (Mus musculus [16]): 46%; Cmax [17]: 977 ng/mL; Tmax [18]: 37 min; half-life [19]: 100 min
N=C(N)NCCC[C@@H]1NC(=O)[C@@H](Cc2ccccc2)NC(=O)[C@H](Cc2ccccc2)NC(=O)CCCCC(=O)NCCCN(CC(N)=O)C(=O)[C@H](Cc2c[nH]c3ccccc23)NC1=O (F[dF]RW[NGly(3-aminopropyl)]-NH2; linker N-5 via Adipoyl) | 100 | 240 | 19 | 100 | 100 | 100 | 5 | 7750 | 26 | 
